Key:
[1] = Cytotoxicity against human PC-3M cells by MTT assay; format: functional, cell-based
Procedure, shortened: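 Tetrazolium (MTT) cytotoxicity assay on monolayers of the metastatic prostate cancer line PC-3M. The result is given as IC50 in µM, averaged from 2–4 independent experiments with 4 replicates each.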

[2] = Antihaptotactic activity in human PC-3M cells assessed as inhibition of cell migration by wound healing assay; format: functional, cell-based
Procedure, shortened: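 Wound-healing (scratch) migration assay on a PC-3M monolayer, with the wound closure quantified. The result is the IC50 for inhibition of migration in µM, averaged from 2–4 independent experiments with 4 replicates each.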

[3] = Ratio of cytotoxic IC50 to antihaptotactic IC50 in PC-3M cells; format: functional, Homo sapiens
Procedure, shortened: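 Index computed as the MTT cytotoxicity IC50 divided by the wound-healing antihaptotactic IC50. Both IC50s were measured in PC-3M cells, each averaged from 2–4 independent experiments with 4 replicates.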

SMILES	IC50 [1] [µM]	IC50 [2] [µM]	Ratio [3]
CC[C@H]1OC(=O)[C@H](Cc2ccccc2)N(C)C(=O)[C@@H](C(C)C)OC(=O)[C@H](Cc2ccccc2)N(C)C(=O)[C@@H](C(C)C)OC(=O)[C@H](Cc2ccccc2)N(C)C1=O [BEAUVERICIN G1]	5	3.8	1.3
CC[C@H]1OC(=O)[C@H](Cc2ccccc2)N(C)C(=O)[C@@H](CC)OC(=O)[C@H](Cc2ccccc2)N(C)C(=O)[C@@H](C(C)C)OC(=O)[C@H](Cc2ccccc2)N(C)C1=O [BEAUVERICIN G2]	10.4	7.6	1.4
CC[C@H]1OC(=O)[C@H](Cc2ccccc2)N(C)C(=O)[C@@H](CC)OC(=O)[C@H](Cc2ccccc2)N(C)C(=O)[C@@H](CC)OC(=O)[C@H](Cc2ccccc2)N(C)C1=O [BEAUVERICIN G3]	16.3	17.2	0.9
CC(C)[C@H]1OC(=O)[C@H](Cc2cccc(F)c2)N(C)C(=O)[C@@H](C(C)C)OC(=O)[C@H](Cc2ccccc2)N(C)C(=O)[C@@H](C(C)C)OC(=O)[C@H](Cc2ccccc2)N(C)C1=O [BEAUVERICIN H1]	7.4	3.2	2.3
CC(C)[C@H]1OC(=O)[C@H](Cc2cccc(F)c2)N(C)C(=O)[C@@H](C(C)C)OC(=O)[C@H](Cc2cccc(F)c2)N(C)C(=O)[C@@H](C(C)C)OC(=O)[C@H](Cc2ccccc2)N(C)C1=O [BEAUVERICIN H2]	6.2	3.2	1.9
CC(C)[C@H]1OC(=O)[C@H](Cc2cccc(F)c2)N(C)C(=O)[C@@H](C(C)C)OC(=O)[C@H](Cc2cccc(F)c2)N(C)C(=O)[C@@H](C(C)C)OC(=O)[C@H](Cc2cccc(F)c2)N(C)C1=O [BEAUVERICIN H3]	4.4	3.2	1.4
CC(C)[C@@H]1OC(=O)[C@@H](Cc2ccccc2)N(C)C(=O)[C@H](C(C)C)OC(=O)[C@@H](Cc2ccccc2)N(C)C(=O)[C@H](C(C)C)OC(=O)[C@@H](Cc2ccccc2)N(C)C1=O [BEAUVERICIN]	8	3.5	2.3
